{"data": "Measured values pooled from the literature", "cell line": "A549", "observed": "cell growth or viability", "note": "Compare with care: the assays were run in different laboratories. pIC50: −log10 of the molar value."}
{"Structure (SMILES)": "Cc1nc(Nc2ccc3c(c2)C(C)(C)C(=O)N3)c2ccccc2n1", "assay": "MTT", "pIC50": 5.49}
{"Structure (SMILES)": "Cc1ncc(CN2CCN(Cc3ccccn3)CC2)c2cc(C(=O)c3ccc4c(c3)OCCO4)oc12", "assay": "MTT", "conditions": "72 h", "pIC50": 4.24}
{"Structure (SMILES)": "C[C@H](CCC(=O)O)[C@H]1CC[C@H]2[C@@H]3CC[C@@H]4C[C@H](O)CC[C@]4(C)[C@H]3CC[C@]12C", "assay": "MTT", "conditions": "72 h", "pIC50": 4.15}
{"Structure (SMILES)": "CN(C)C/C=C/C(=O)Nc1cc2c(Nc3ccc(F)c(Cl)c3)ncnc2cc1O[C@H]1CCOC1", "assay": "MTT", "conditions": "72 h", "pIC50": 4.31}
{"Structure (SMILES)": "COc1cccc2c1C(=O)c1c(O)c3c(c(O)c1C2=O)C[C@@](O)(C(=O)CO)C[C@@H]3O[C@H]1C[C@H](N)[C@H](O)[C@H](C)O1", "assay": "MTT", "conditions": "72 h", "pIC50": 5.57}
{"Structure (SMILES)": "Cc1nc(Nc2ccc3c(c2)/C(=C/c2ccccc2)C(=O)N3Cc2ccccc2)c2ccccc2n1", "assay": "MTT", "pIC50": 4.35}
{"Structure (SMILES)": "O=C(C=Cc1ccccc1)Nc1cc(-c2ccnc(N3CCOCC3)c2)ccn1", "assay": "MTT", "conditions": "72 h", "pIC50": 6.35}
{"Structure (SMILES)": "Cc1ccc2c(-c3cc4c(CNCc5cccnc5)cnc(C)c4o3)cc(=O)oc2c1C", "assay": "MTT", "conditions": "72 h", "pIC50": 4.44}
{"Structure (SMILES)": "O=C(O)c1ccc2c(c1)nc(Nc1cccc(Cl)c1)c1ccncc12", "assay": "crystal violet", "conditions": "48 h", "pIC50": 4.98}
{"Structure (SMILES)": "Cc1nc(N(Cc2ccccc2)c2ccc3c(c2)/C(=C/c2ccccc2)C(=O)N3Cc2ccccc2)c2ccccc2n1 (mixture of isomers)", "assay": "MTT", "pIC50": 6.19}
{"Structure (SMILES)": "C[C@H]1Oc2cc(cnc2N)-c2c(nn(C)c2C#N)CN(C)C(=O)c2ccc(F)cc21", "pIC50": "< 5.08"}
{"Structure (SMILES)": "Cc1nc(Nc2ccc3c(c2)/C(=C/c2ccccc2C)C(=O)N3)c2ccccc2n1", "assay": "MTT", "pIC50": 4.74}
{"Structure (SMILES)": "C=C(F)C(=O)N1CCN(c2nc(OC[C@@H]3CCCN3C)nc3c2CCN(c2cccc4cccc(Cl)c24)C3)C[C@@H]1CC#N", "assay": "ATP luminescence", "conditions": "3D culture", "pIC50": "< 6.00"}
